High-throughput results (PubChem BioAssay)
Jurkat tox 60K: cytotoxic compounds reducing Jurkat cell viability; inhibition, % at 4 µM; Jurkat E6.1 viability, ATP luminescence, 48 h; AID 463; actives 1.2% (n = 56,000);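 active = inhibition above the mean inhibition of all tested compounds plus 3 SD, cut at about 28% in these data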
M1 antagonist: blocks the rat M1 muscarinic receptor response to acetylcholine; actives 3.4% (n = 64,000); P08482; B-score at 10 µM; CHO-M1 cells, Fluo-4 calcium, ACh EC80 antagonist mode; active compounds read low; AID 628;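 active = calcium fluorescence response, raw or row-and-column corrected B-score, differing from the plate sample mean either way at a set confidence level, mostly lower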
JNK3 blocker: blocks human JNK3 kinase activity; purified JNK3 kinase activity, HTS; inhibition, % at 8 µM; actives 0.61% (n = 60,000); in the data active = inhibition above about 17%;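 also: 0% = DMSO and 100% = reference inhibitor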
Target sequence (P53779 whole entry, looked up): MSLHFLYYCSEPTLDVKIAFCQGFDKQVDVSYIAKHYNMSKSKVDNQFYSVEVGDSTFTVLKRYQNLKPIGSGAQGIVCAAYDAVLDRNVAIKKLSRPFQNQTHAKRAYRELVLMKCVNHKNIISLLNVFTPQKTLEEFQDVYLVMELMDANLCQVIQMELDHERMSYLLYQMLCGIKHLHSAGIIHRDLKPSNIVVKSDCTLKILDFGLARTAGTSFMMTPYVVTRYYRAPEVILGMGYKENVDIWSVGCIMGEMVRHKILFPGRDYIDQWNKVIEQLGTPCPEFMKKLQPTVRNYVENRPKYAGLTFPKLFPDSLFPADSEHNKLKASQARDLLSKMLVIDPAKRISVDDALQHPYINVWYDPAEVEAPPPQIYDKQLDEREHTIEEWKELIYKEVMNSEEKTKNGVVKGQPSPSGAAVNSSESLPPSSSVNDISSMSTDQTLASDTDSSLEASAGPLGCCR
M1 agonist: M1 muscarinic receptor agonism. actives 3% (n = 64,000). B-score at 10 µM. CHO-M1 cells, Fluo-4 calcium fluorescence, agonist mode; active compounds read high;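 active = fluorescence rise, raw or as B-score row- and column-corrected plate score, outside the 99.7% band of its plate's samples, either direction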
S1P3 ag: agonists of human S1P3 receptor; S1P3 NFAT-BLA reporter cells, agonism, FRET ratio; relative to 1 µM S1P, basal subtracted; activation, % at 4.5 µM; actives 0.1% (n = 60,000);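 active = activation above the screen-wide mean plus 3 SD, cut at about 4.5% in these data, passing the limit was not always enough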
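Assay system: stable CHO line with human S1P3, Gα16, NFAT-BLA reporter; Detection: FRET β-lactamase substrate fluorescence, excitation 405 nm, 460/535 nm emission ratio, background-subtracted; Read-out: percent activation versus median 1 µM S1P response, basal-subtracted, per plate; Incubation: cells plated overnight, compound 4 h 37 °C, substrate 2 h RT.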
S1P1 ag-PAM: S1P1 (human) agonism or agonism potentiation | P21453 | S1P1 CRE-bla cells, forskolin, beta-lactamase FRET, potentiator mode; S1P1 agonist co-added at EC20, 2 nM; 100% = saturating reference agonist, 0% = basal | activation, % at 9.5 µM | actives 0.57% (n = 56,000);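 active = activation above a cutoff set at the mean activation of all tested compounds plus 3 SD, cut at about 54% in these data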;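 also: forskolin at 4 µM as EC80 and the EC20 agonist is SEW2871; 100% = SEW2871 at its EC100 plus forskolin at EC80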
M1 antag conf: confirmation of rat M1 muscarinic receptor antagonists. shares compounds with M1 antagonist. CHO-M1 cells, Fluo-4 calcium, ACh EC80 antagonism; active compounds read low. calcium response (max-min fluorescence) at 10 µM. actives 43% (n = 1,700);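 active = calcium response below the same-plate mean of wells given acetylcholine alone at its 80%-effect dose, minus 3 SD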;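 also: raw fluorescence intensity difference in arbitrary instrument units and not normalized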
mGluR4 antag: selectivity test for M1 antagonists: human mGluR4 receptor. shares compounds with M1 antagonist. CHO-mGluR4 calcium flux, Fluo-4 fluorescence, glutamate EC80; active compounds read low. fluorescence response (max-min) at 10 µM. actives 0.9% (n = 1,700);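 active = fluorescence response below the plate's average for near-maximal glutamate wells, less 3 SD of those wells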;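 also: raw unnormalized fluorescence span taken in the window right after glutamate addition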
The depositor's hits bear a star; / = not tested or not shown. Most compounds without a hit are left out; they make up all but 7.4% or so of the library.

SMILES	Jurkat tox 60K	M1 antagonist	JNK3 blocker	M1 agonist	S1P3 ag	S1P1 ag-PAM	M1 antag conf	mGluR4 antag
O=C(NCc1ccc(N2CCCC2=O)cc1)Nc1cccc(Cl)c1	10	-0.16	0	0.14	-1	1	/	/
COc1ccc(-c2ccc(SCC(=O)NCc3ccco3)nn2)cc1	0	-13*	-7	0.039	-2	5	584	211
Nc1[nH]c(=S)[nH]c(=O)c1-c1ccccc1	0	-2.3*	3	0.57	-1	/	638	172
CCN(CC)CCCn1c(C)cc2c(c1=O)C(c1cc(OC)c(OC)cc1OC)C(C#N)=C(N)O2 (stereo not drawn)	-1	-11*	4	-0.41	-2	4	279*	253
Cc1ccc(S(=O)(=O)N2CCN(C(=O)CSc3nnc(-c4ccco4)o3)CC2)cc1	4	-3*	8	-0.6	-2	-1	511	193
Cc1cc2nc(C)n(CCCNC(=O)Nc3ccc(C#N)cc3)c2cc1C	10	-10*	6	-0.79	-1	13	135*	210
O=C(NCCN1CCOCC1)Nc1ccc(Cl)cc1Cl	10	-0.029	5	0.3	0	/	/	/
COC(=O)c1ccc(Oc2ccc3nnc(C)n3n2)cc1	0	-0.13	-1	-1.4	-2	14	/	/
CCOC(=O)C1=C(C)NC(=O)NC1/C(C)=C/c1ccccc1 (stereo not drawn)	0	0.38	4	0.046	-1	-5	/	/
O=C(CSc1nc(-c2ccc(F)cc2)cs1)N1CCN(C(=O)c2ccco2)CC1	3	-0.14	11	0.35	0	-19	/	/
COc1ccc(OC)c(NC2c3ccccc3C(=O)N2c2cccnc2)c1 (stereo not drawn)	2	0.92	0	-0.13	-2	-6	/	/
Clc1ccc(C2=CSC3=NCCN23)cc1Cl	-1	-2.2*	7	-0.22	0	-13	535	241
O=C(c1ccc(S(=O)(=O)N2CCCC2)cc1)N1CCCc2ccccc21	4	-1.5	-3	0.25	-1	-3	/	/
COc1cccc(OCC(O)CN2CCC(Cc3ccccc3)CC2)c1 (stereo not drawn)	0	-2.2*	4	-1	-1	2	347*	219
COC(=O)Nc1nc2c(s1)CCCC2	4	-3.1*	3	0.15	-1	-7	581	241
C=CCn1cnc2c(c1=O)c1nc3ccccc3nc1n2-c1ccc(C)cc1	/	1.2	-5	0.24	1	-5	/	/
Clc1ccc(OCCn2ccnc2)c(Cl)c1	10	-3*	4	-1.7	-1	-6	408*	211
Cc1ccc(Cn2c(SCCN3CCCCC3)nc3c2c(=O)[nH]c(=O)n3C)cc1	-1	-1.9*	-1	0.015	0	9	457*	232
Cn1cc(CN2CCN(c3ccccc3)CC2)c2ccccc21	/	-4.3*	/	-0.63	/	/	459*	191
C=CCn1c(SCCN2CCCCC2)nc2c1c(=O)[nH]c(=O)n2C	5	-2.7*	5	0.032	-2	3	468	203
Cn1c(=O)c2c(nc(SCC(=O)Nc3ccc(N4CCOCC4)c(Cl)c3)n2C)n(C)c1=O	-1	-0.54	0	-0.12	-1	-8	/	/
CCCC(=O)Nc1cccc(NC(=O)c2ccc3c(c2)OCO3)c1	3	0.14	-2	0.28	-1	-11	/	/
CCN1C(=O)NC2C1N(S(C)(=O)=O)CCN2S(C)(=O)=O (stereo not drawn)	2	0.12	-4	-0.5	-1	-8	/	/
O=C(Nc1ccccc1C(=O)NCc1ccco1)NC1CCCCC1	/	-3.1*	/	-0.038	/	/	639	243
COc1ccccc1C1/C(=C(\O)c2c(C)nc3c(C)cccn23)C(=O)C(=O)N1CCCN(C)C (stereo not drawn)	-10	0.37	6	-0.31	0	-14	/	/
SMILES	Jurkat tox 60K	M1 antagonist	JNK3 blocker	M1 agonist	S1P3 ag	S1P1 ag-PAM	M1 antag conf	mGluR4 antag
Cc1noc(C)c1S(=O)(=O)Nc1ccc(C(=O)N2CCN(c3ccc(Cl)cc3)CC2)cc1	22	-2.4*	2	2.9	0	18	487	233
CCOc1cc(C(=O)N2CCOCC2)ccc1OCc1ccccc1	-1	0.84	-6	0.03	-1	-10	/	/
CCCCNCCCOc1cccc(Cl)c1	10	-4.6*	1	-2.8*	-1	-11	483	219
O=C(CCSc1nc(-c2ccco2)cc(C(F)(F)F)n1)N1CCN(c2ccccc2)CC1	0	-3.8*	-4	0.35	0	-5	668	189
Cn1c(=O)[nH]c(=O)c2c1nc(SCCN1CCCCC1)n2Cc1ccccc1	-2	-3.8*	-3	0.0092	-1	6	530*	205
COc1ccc(N2CCN(S(=O)(=O)c3ccc(Br)s3)CC2)cc1	7	-18*	6	0.17	-2	47	675	251
CCCOc1ccc(-c2nnc(-c3ccncc3)o2)cc1	9	-2*	0	-0.86	-1	59	533	207
CCn1c(CCC(=O)Nc2nc3c(s2)CCCC3)nc2cc(S(=O)(=O)N(C)C)ccc21	4	-0.28	7	-0.68	-1	5	/	/
O=C(COC(=O)c1ccco1)NCc1ccco1	10	0.055	-1	-0.099	-1	1	/	/
CC(C)CCn1c(SCC(N)=O)nc2c1c(=O)n(C)c(=O)n2C	2	-0.13	5	-0.59	-1	-2	/	/
Cc1cc2c(c(=O)n1CCN(C)C)C(c1ccncc1)C(C#N)=C(N)O2 (stereo not drawn)	-6	-2.9*	0	0.089	-1	13	675	252
NC(=O)NCC12CC3CC(CC(C3)C1)C2	0	-2.9*	-10	0.55	0	-32	668	248
Cc1cc(NC(=O)Cn2nnc3sc4c(c3c2=O)CCC(C(C)(C)C)C4)no1 (stereo not drawn)	-5	0.023	3	-0.18	0	-28	/	/
COc1ccc(C2C(C(=O)Nc3cccnc3)=C(C)Nc3nc(-c4cccs4)nn32)cc1OC (stereo not drawn)	-9	-0.2	-4	-0.55	0	-2	/	/
c1ccc(N2CCN(c3nc(NCc4ccco4)c4ccccc4n3)CC2)cc1	/	-0.65	-2	0.27	-1	-7	/	/
CN(C)CCCN1C(=O)C(=O)/C(=C(/O)c2ccc3c(c2)OCCO3)C1c1ccccn1 (stereo not drawn)	-9	0.16	-1	0.39	-1	4	/	/
